# Several values for one entry are separate records, joined by “and”; a condition that tells them apart may be missing. Equal entries are not always repeated.
# Columns and labels:
# [1] = test system: HuNoV; conditions: HIE monolayers; cited from earlier work
# [2] = test system: GII.4 Sydney [P31] HuNoV; experiment: HuNoV replication; format: cell-based, human norovirus; conditions: for SI: CC50 over EC50, J2 HIE line
# In short: (§1)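 Differentiated monolayers (24 h INTp, then 5 days INTd) received 100 TCID50 (TCID50 per genotype and HIE line by Reed-Muench) with compound in CMGF- plus 500 μM GCDCA for 1–2 h at 37°C. Cells were washed 3 times, then kept in compound-containing INTd with GCDCA for 24 h. Five ascending concentrations; vehicle 1% DMSO or 2% H2O final. Genome equivalents by RT-qPCR against a standard curve. Triplicate wells, duplicate qPCR. Dunnett versus vehicle; EC50/EC90 by nonlinear regression (top fixed at 100); SI = CC50/EC50.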
# [3] = test system: J2 HIE line; experiment: HIE viability, CellTiter-Glo 2.0 Cell Viability Assay; format: cell-based, human; conditions: J2 HIEs, 24 h
# [4] = test system: J2 HIEs; experiment: Preliminary dose-range cytotoxicity assessment; format: cell-based, human; conditions: for monolayer integrity and propidium iodide staining: 24 h
# [5] = HIE viability, CellTiter-Glo 2.0 Cell Viability Assay; format: cell-based; conditions: human, D2004 HIE line monolayers
# In short: (§2)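 CellTiter-Glo 2.0 read as directed by the manufacturer on 5-day-differentiated monolayers. Triplicate wells were given vehicle or compound in virus-free incubation medium for 24 h. CC50 from nonlinear regression of percent viability, with the bottom fixed at 0.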
# [6] = as above; format: cell-based; conditions: human, J2004 HIE line monolayers
# In short: as §2
# [7] = test system: 3 different GII.4 HuNoV isolates; conditions: fetal ileum-derived 3D HIEs; non-cytotoxic concentration; cited from earlier work
# [8] = test system: GII.3[P21] HuNoV; experiment: HuNoV replication; format: cell-based, human norovirus
# In short: as §1
# [9] = test system: GII.17[P13] HuNoV; experiment: HuNoV replication; format: cell-based, human norovirus
# In short: as §1
# [10] = test system: HuNoV; conditions: 31 randomized patients, compared to placebo; ref NCT03395405; cited from earlier work
# [11] = test system: HuNoV; conditions: HuNoV-infected, otherwise healthy patients, versus placebo; cited from earlier work
# [12] = test system: 5 HuNoV strains; experiment: Antiviral pipeline, summary over all HuNoV strains and HIE lines tested; format: cell-based; conditions: Norovirus, in Homo sapiens
# In short: as §1
# [13] = test system: GI.1[P1] HuNoV; experiment: HuNoV replication; format: cell-based, human norovirus; conditions: for EC90: 100 TCID50
# In short: as §1
# [14] = HIE viability, CellTiter-Glo 2.0 Cell Viability Assay; format: cell-based; conditions: human, IL2004 HIE line monolayers
# In short: as §2
# [15] = test system: HuNoV; conditions: chronically infected HuNoV patients; cited from earlier work
# [16] = test system: GII.4 Sydney [P16] HuNoV; experiment: HuNoV replication; format: cell-based, human norovirus; conditions: for SI: CC50 over EC50; for EC50 / EC90: 100 TCID50, 24 h
# In short: as §1
# [17] = test system: J4FUT2 HIE line; experiment: HIE viability, CellTiter-Glo 2.0 Cell Viability Assay; format: cell-based, human; conditions: J4FUT2 HIEs, 24 h
# [18] = test system: GI.1-based HuNoV replicon; conditions: Huh7 liver cells; cited from earlier work
# [19] = test system: adult jejunal HIE line (J2) monolayers; conditions: cited from earlier work
# [20] = test system: GII.4 Sydney [P31] virus; conditions: adult jejunal HIE line plated as monolayers; cited from earlier work
# [21] = standard adult NTZ dose, one 500 mg tablet by mouth twice daily; cited from earlier work
# [22] = Norovirus, in Homo sapiens, 24 h
# [23] = Norovirus, in Homo sapiens, 24 h, read-out: inhibition of replication
# [24] = CC50 over EC50, J4FUT2 HIE line
# [25] = J4FUT2 HIEs, at 40 and 80 μM, 24 h
# [26] = Norovirus, in Homo sapiens, D2004 (duodenal) HIE line
# [27] = Norovirus, in Homo sapiens, IL2004 (ileal) HIE line
# [28] = Norovirus, in Homo sapiens, J2 HIE line
# [29] = Norovirus, in Homo sapiens, J2004 (jejunal) HIE line
compound,measurement,setting,value
"C[C@@]1(O)[C@H](O)[C@@H](CO)O[C@H]1n1ccc(N)nc1=O [2’CMC, 2’-C-methylcytidine]",HuNoV replication,[1],inhibit HuNoV replication
same,SI,[2],> 31.6
same,reduction of replication,"[2]; J2 HIEs, between 3 – 316 μM, 24 h",0.12 – 2.65 log10
same,EC50,[2]; [22],10 µM
same,EC90,[2]; [22],54 µM
same,inhibition at 316 µM,[2]; [23],23.5 to 100%
same,cytotoxicity (luciferase-based viability assay),[3]; any concentration tested (up to 316 μM),not cytotoxic
"CC(=O)Oc1ccccc1C(=O)Nc1ncc([N+](=O)[O-])s1 [NTZ, nitazoxanide]",monolayer integrity and propidium iodide staining,[4]; 32 μM,monolayers were intact and had few dead or damaged cells
same,monolayer integrity and propidium iodide staining,[4]; 100 μM and above,disassociation of the monolayer
same,"cytotoxicity, CellTiter-Glo 2.0",[4]; highest concentrations (≥100 μM) of range 3 to 316 μM,high cytotoxicity and detachment of the monolayer
same,CC50 at 24 h,[5],50.9 µM
same,CC50 at 24 h,[6],63.1 µM
same,replication of HuNoV isolates,[7],reduced replication
same,SI,[8]; [24],4.5
same,average percent inhibition,[8]; [25],79.6 – 98.8%
same,EC50,[8]; [22],14.4 µM
same,EC90,[8]; [22],> 80 µM
same,inhibition at 20 µM,"[8]; Norovirus, in Homo sapiens, 24 h, read-out: average percent inhibition",39.7 to 55.2%
same,SI,[9]; [24],1.9
same,reduction in replication,"[9]; J4FUT2 HIEs, 80 μM, 24 h",1.5 log10
same,EC50,[9]; [22],33.4 µM
same,EC90,[9]; [22],> 80 µM
same,clinical resolution of symptoms,[10],did not improve clinical resolution of symptoms
same,fecal viral load,[10],no effect
same,symptom resolution,[11],symptom resolution significantly faster
same,EC50,[12],≥ 10 µM
same,SI,[13]; [24],2.7
same,EC90,"[13]; J4FUT2 HIE line, 24 h",76 µM
same,inhibition in replication,[13]; [25],72.3 – 98.2%
same,reduction of genome equivalents,[13]; [25],0.6 – 1.8 log10
same,EC50,[13]; [22],27.4 µM
same,EC90,"[13]; Norovirus, in Homo sapiens, 24 h, J4FUT2 HIE line",76.3 µM
same,CC50 at 24 h,[14],57 µM
same,SI,[2],1.9
same,reduction in replication,"[2]; J2 HIEs, 40 μM, 24 h",0.67 log10
same,reduction in replication,"[2]; J2 HIEs, 80 μM, 24 h",2.31 log10
same,EC50,[2]; [22],37.1 µM
same,EC90,[2]; [22],43 µM
same,inhibition at 40 µM,[2]; [23],76.7%
same,inhibition at 80 µM,[2]; [23],99.5%
same,clinical outcome versus other or no treatments,[15],no differences were reported
same,inhibition of replication (significance),"[16]; 40 μM, duodenal D2004 HIEs",significantly inhibitory
same,inhibition of replication (significance),"[16]; 80 μM, across J2, D2004, J2004, IL2004 HIE lines",significantly inhibitory
same,SI,[16]; D2004 HIE line,1.2
same,SI,[16]; IL2004 HIE line,1.4
same,SI,[16]; J2 HIE line,4.0
same,SI,[16]; J2004 HIE line,1.2
same,EC50,[16]; J2 HIE line,12.9 µM
same,EC50,[16]; [26],42.8 µM
same,EC90,[16]; [26],> 80 µM
same,EC50,[16]; [27],40 µM
same,EC90,[16]; [27],46 µM
same,EC50,[16]; [28],12 µM
same,EC90,[16]; [28],> 80 µM
same,EC50,[16]; [29],53.9 µM
same,EC90,[16]; [29],> 80 µM
same,SIs,"[16]; span over duodenal, jejunal, and ileal lines derived from the same donor",1.2 – 1.4
same,cell viability,"[17]; 80 μM, in tandem with GII.17 assay",significantly reduced cell viability
same,cytotoxicity,"[17]; 40 and 80 μM, in tandem with GII.3 assay",cytotoxic
same,average viability,[17]; in tandem with GI.1 assay,steady up to 40 μM but significantly reduced at 80 μM
same,replication of the replicon,[18],inhibited replication
same,viability,[3]; 80 μM,reduction in viability
same,highest dose tested that kept the cell monolayers intact,[19]; J2 HIE monolayers,10 µM
same,HIE monolayer integrity,[19]; concentrations below 10 µM,intact
same,inhibitory activity on replication,[20],no inhibitory activity
O=C(Nc1ncc([N+](=O)[O-])s1)c1ccccc1O [tizoxanide],replication of HuNoV isolates,[7],reduced replication
same,maximal concentrations of tizoxanide,[21],approximately 10 µg/mL and ~ 38 µM
same,replication of the replicon,[18],inhibited replication

# From publication PMC10245936 (bioRxiv, 2023)
